Data as given in ChEMBL document CHEMBL3875213, “Quinolines: Microwave-assisted synthesis and their antifungal, anticancer and radical scavenger properties” (Bioorg Med Chem, 2017).
Values after ≈ are worked out from the molar mass of the structure shown. Active and inactive are the calls of the source. No cut-off for these calls is given here.

Columns and labels:
Type in all cases: functional
Candida albicans [1] = assay: Growth inhibition of Candida albicans ATCC 10231 at 125 ug/ml incubated for 48 hrs under dark condition by broth microdilution assay relative to amphotericin B; conditions: ATCC 10231, 48 h, read-out: GI
Summary of the method: (§1)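 Yeast broth microdilution (CLSI M27-A3), RPMI-1640, inoculum 1-5 x 10^3 CFU/mL, DMSO ≤1%, 48 h at 30 °C in a moist, dark chamber. […]. Triplicate; amphotericin B as positive control.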

Candida albicans [2] = assay: Growth inhibition of Candida albicans ATCC 10231 at 7.81 ug/ml incubated for 48 hrs under dark condition by broth microdilution assay relative to amphotericin B; conditions: ATCC 10231, 48 h, read-out: GI; summary of the method: as §1
Candida albicans [3] = assay: Growth inhibition of Candida albicans ATCC 10231 at 3.9 ug/ml incubated for 48 hrs under dark condition by broth microdilution assay relative to amphotericin B; conditions: ATCC 10231, 48 h, read-out: GI; summary of the method: as §1
Candida albicans [4] = assay: Growth inhibition of Candida albicans ATCC 10231 at 62.5 ug/ml incubated for 48 hrs under dark condition by broth microdilution assay relative to amphotericin B; conditions: ATCC 10231, 48 h, read-out: GI; summary of the method: as §1
[5] = Antioxidant activity assessed as fluorescent light-induced superoxide anion scavenging activity at 160 uM incubated for 10 mins by nitroblue tetrazolium dye based assay
Summary of the method: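 Superoxide generated photochemically in 50 mM phosphate buffer pH 7.8 with 13 mM L-methionine, 75 µM nitroblue tetrazolium, 100 µM EDTA and 2 µM riboflavin. Compound at 160 µM. 10 min at 25 °C under fluorescent light; dark controls. Read at 575 nm. Resveratrol as positive control; three independent experiments in triplicate.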

Candida albicans [6] = assay: Growth inhibition of Candida albicans ATCC 10231 at 31.25 ug/ml incubated for 48 hrs under dark condition by broth microdilution assay relative to amphotericin B; conditions: ATCC 10231, 48 h, read-out: GI; summary of the method: as §1
Candida albicans [7] = assay: Growth inhibition of Candida albicans ATCC 10231 at 250 ug/ml incubated for 48 hrs under dark condition by broth microdilution assay relative to amphotericin B; conditions: ATCC 10231, 48 h, read-out: GI; summary of the method: as §1
Candida albicans [8] = assay: Antifungal activity against Candida albicans ATCC 10231 incubated for 48 hrs under dark condition by broth microdilution assay; conditions: ATCC 10231, 48 h
Summary of the method: (§2)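 Broth microdilution per CLSI M27-A3 in RPMI-1640. Inocula adjusted to 1-5 x 10^3 CFU/mL. Stocks in DMSO (≤1%), final 3.9-250.0 µg/mL. Incubated 48 h at 30 °C in a moist, dark chamber, read at OD 405. % inhibition computed from growth and sterility control wells, run in triplicate. MIC80/MIC50 taken from four-parameter logistic concentration-response curves; amphotericin B as positive control.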

Candida albicans [9] = assay: Growth inhibition of Candida albicans ATCC 10231 at 15.62 ug/ml incubated for 48 hrs under dark condition by broth microdilution assay relative to amphotericin B; conditions: ATCC 10231, 48 h, read-out: GI; summary of the method: as §1
[10] = Antifungal activity against Cryptococcus neoformans ATCC 32264 incubated for 48 hrs under dark condition by broth microdilution assay; summary of the method: as §2
[11] = Antioxidant activity assessed as fluorescent light-induced superoxide anion scavenging activity incubated for 10 mins by nitroblue tetrazolium dye based assay
Summary of the method: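 Riboflavin/light superoxide system: 50 mM phosphate pH 7.8, 13 mM L-methionine, 75 µM NBT, 100 µM EDTA, 2 µM riboflavin, compound 0-200 µg/mL. Fluorescent light for 10 min at 25 °C, dark controls, scavenging measured at 575 nm. Resveratrol as reference.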

[12] = Antioxidant activity assessed as DPPH radical scavenging activity at 160 uM incubated for 30 mins under dark condition
Summary of the method: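 Compound at 160 µM incubated with 100 µM DPPH in ethanolic medium, stirred in the dark for 30 min, read at 517 nm. Resveratrol as positive control. Three independent experiments, each in triplicate.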

[13] = Antioxidant activity assessed as DPPH radical scavenging activity incubated for 30 mins under dark condition
Summary of the method: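 DPPH (100 µM) in ethanolic medium, stirred 30 min in the dark, absorbance at 517 nm. Compound varied from 0 to 160 µg/mL to find the concentration scavenging 50% of radicals. Three independent experiments, each in triplicate.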

Row | Structure (SMILES) | inhibition of growth at 125 µg/mL (Candida albicans [1]) [%] | inhibition of growth at 7.81 µg/mL (Candida albicans [2]) [%] | inhibition of growth at 3.9 µg/mL (Candida albicans [3]) [%] | inhibition of growth at 62.5 µg/mL (Candida albicans [4]) [%] | Activity [5] | inhibition of growth at 31.25 µg/mL (Candida albicans [6]) [%] | inhibition of growth at 250 µg/mL (Candida albicans [7]) [%] | MIC50 (Candida albicans [8]) [µg/mL] | MIC80 (Candida albicans [8]) [µg/mL] | inhibition of growth at 15.62 µg/mL (Candida albicans [9]) [%] | MIC50 [10] [µg/mL] | MIC80 [10] [µg/mL] | SC50 [11] [µM] | Activity [12] | SC50 [13] [µM]
1 | CSc1ccc2nc(-c3ccccc3)cc(-c3ccccc3)c2c1 | 39.2 | 11.2 | 4.72 | 21.7 | Active | 16 | 66.3 | 250 (≈ 763 µM) | > 250 | 11.2 | 15.6 (≈ 47.6 µM) | 31.2 (≈ 95.3 µM) |  |  | 
2 | C[C@@H]1[C@H](O)[C@@H](C)/C=C/C=C/C=C/C=C/C=C/C=C/C=C/[C@H](O[C@@H]2O[C@H](C)[C@@H](O)[C@H](N)[C@@H]2O)C[C@@H]2O[C@](O)(C[C@@H](O)C[C@@H](O)[C@H](O)CC[C@@H](O)C[C@@H](O)CC(=O)O[C@H]1C)C[C@H](O)[C@H]2C(=O)O [AMPHOTERICIN B] |  |  |  |  |  |  |  | 0.06 (≈ 0.0649 µM) | 0.12 (≈ 0.13 µM) |  | 0.12 (≈ 0.13 µM) | 0.25 (≈ 0.271 µM) |  |  | 
3 | Oc1ccc(/C=C/c2cc(O)cc(O)c2)cc1 |  |  |  |  | Active |  |  |  |  |  |  |  | 255 | Active | 8.2
4 | Oc1ccc2nc(-c3ccccc3)cc(-c3ccccc3)c2c1 | 3.51 | 0 | 0 | 0 | Active | 0 | 12.2 | 250 (≈ 841 µM) | > 250 | 0 | 125 (≈ 420 µM) | 250 (≈ 841 µM) | > 250 | 70 to 85% | > 250
5 | COc1cc2nc(-c3ccccc3)cc(-c3ccccc3)c2c(OC)c1OC | 86.7 | 6.81 | 0 | 20.7 | Active | 8.13 | 100 | 125 (≈ 337 µM) | 125 (≈ 337 µM) | 6.76 | 7.8 (≈ 21 µM) | 15.6 (≈ 42 µM) | > 250 | 70 to 85% | 18.9
6 | COc1ccc(-c2cc(-c3ccccc3)c3cc(Br)ccc3n2)cc1 | 8.32 | 0 | 0 | 4.57 | Active | 4.5 | 10.6 | > 250 | > 250 | 4.06 | > 250 | > 250 |  |  | 
7 | N#Cc1ccc2nc(-c3ccccc3)cc(-c3ccccc3)c2c1 | 39 | 8.25 | 0 | 19.7 | Active | 12.7 | 69.9 | 250 (≈ 816 µM) | > 250 | 9.26 | 125 (≈ 408 µM) | 250 (≈ 816 µM) | 220 | 70 to 85% | 19.5
8 | FC(F)(F)c1ccc2nc(-c3ccccc3)cc(-c3ccccc3)c2c1 | 14 | 2.81 | 0 | 8.77 |  | 7.83 | 20.1 | > 250 | > 250 | 3.65 | 250 (≈ 716 µM) | 250 (≈ 716 µM) | > 250 | 45 to 55% | 261
